Screening data (PubChem)
Only some compounds are listed: those with a hit (about 4.8% of all), similar ones and a draw of the others.
Jurkat NFkB inh – inhibitors of induced NF-kB luciferase reporter, primary screen, TCR NF-kB activation inhibitor project, cell-based, luminescence, uHTS; Jurkat, PMA/ionomycin-induced NF-kB luciferase reporter; inhibition, % at 4 µM; hit rate 0.53% among 330,000; AID 435003, 2010; in the data active = inhibition above about 50%
HSF1 inh – HSF1 inhibitors in luciferase reporter cells, primary screen, cell-based, NIH3T3, luminescence | activity change, negative = inhibition, % at 7.5 µM (by protocol) | hit rate 0.77% among 300,000 | NIH3T3-HGL HSE-luciferase, MG132-induced, luminescence 8 h; active compounds read low | AID 2098, 2009;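 active = more than half of replicate wells show activity change below -50%, luminescence cut by over half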;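 note: luciferase reports HSF-1 transcriptional activity via heat shock element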
HSF-1 act – HSF-1 activators, primary screen, NIH3T3-HGL cells, MG132 stress, luminescence, single point; hit rate 1.7% among 300,000; activation, % at 9 µM; NIH3T3-HGL HSF-1 luciferase reporter, 8 h; 100% = twice DMSO control signal;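 active = mean replicate activation of at least 50% with a set share of replicates each reaching 50%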
T cruzi repl – inhibitors of intracellular T. cruzi growth, primary screen, luminescence, NIH3T3 host cells; hit rate 1.4% among 300,000; T. cruzi beta-gal in NIH3T3, 90 h; inhibition, % (no concentration beside the values); AID 1885, 2009;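 active = mean inhibition across valid replicates above about 55%, limit read from the data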;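 note: signal also drops with host cell toxicity which is not excluded here; higher percent means less beta-gal luminescence so fewer parasites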
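System: NIH/3T3 fibroblasts plus reporter T. cruzi. Medium: DMEM plus 2% FBS. Probe or stimulus: 5000 reporter trypomastigotes per well. Compound: single 50 nL compound addition per well in DMSO. Incubation: co-culture of at least 90 h after 3 h attachment. Detection: GalScreen β-gal luminescence, detergent lysis, 60 min. Evaluation: parasite load inhibition, %.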
GPR7 antag – GPR7 receptor antagonists, primary screen, cell-based, fluorescence, single concentration; GPR7-expressing cells, fluorescence antagonist assay; inhibition, % at 4.4 µM; hit rate 1.1% among 290,000; AID 1861, 2009; in the data active = inhibition above about 16%, passing the limit was not always enough;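 note: cells stimulated with the agonist NPW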
Target sequence (P48145 whole entry, looked up): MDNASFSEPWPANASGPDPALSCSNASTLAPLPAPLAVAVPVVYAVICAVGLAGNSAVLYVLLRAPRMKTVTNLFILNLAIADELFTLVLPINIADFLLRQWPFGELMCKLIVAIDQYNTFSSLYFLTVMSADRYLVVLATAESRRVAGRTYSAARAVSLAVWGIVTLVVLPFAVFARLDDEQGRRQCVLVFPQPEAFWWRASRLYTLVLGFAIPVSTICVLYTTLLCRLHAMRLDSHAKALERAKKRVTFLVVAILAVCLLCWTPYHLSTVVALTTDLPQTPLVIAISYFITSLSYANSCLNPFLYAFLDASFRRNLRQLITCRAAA
697 NFkB inh – inhibitors of PMA/ionomycin-induced NF-kB reporter, 697 cells, primary screen, B-cell NF-kB inhibitor project, cell-based, luminescence, uHTS | hit rate 0.33% among 330,000 | 697 B-cell NF-kB luciferase reporter, 16 h | inhibition, % at 4 µM; in the data active = inhibition above about 35%
Hits are given with their value.

What do the screens show for `CCC(=O)NC(c1ccc(Cl)cc1Cl)c1ccc2cccnc2c1O` (stereo not given)?
Jurkat NFkB inh: inactive; HSF1 inh: inactive; HSF-1 act: inactive; T cruzi repl: 67; GPR7 antag: inactive; 697 NFkB inh: inactive

How did Cc1cc(C)nc(/N=C(\N)Nc2ccc(F)c([N+](=O)[O-])c2)n1 do in these assays?
Jurkat NFkB inh: inactive; HSF1 inh: inactive; HSF-1 act: inactive; T cruzi repl: inactive; GPR7 antag: inactive; 697 NFkB inh: inactive

How did CCOC(=O)N1CCN(c2ncnc3c2[nH]c2ccc(F)cc23)CC1 do in these assays?
Jurkat NFkB inh: inactive; HSF1 inh: inactive; HSF-1 act: inactive; T cruzi repl: inactive; GPR7 antag: inactive; 697 NFkB inh: inactive

How did COc1ccc(C2c3c(ncn(CCCO)c3=N)Oc3ccc4ccccc4c32)cc1 (stereo not given) do in these assays?
Jurkat NFkB inh: inactive; HSF1 inh: inactive; HSF-1 act: 58; T cruzi repl: inactive; GPR7 antag: inactive; 697 NFkB inh: inactive

What do the screens show for `CC(C)Cn1c(N)c(C(=O)CSc2nc3ccccc3n2C)c(=O)n(C)c1=O`?
Jurkat NFkB inh: inactive; HSF1 inh: inactive; HSF-1 act: inactive; T cruzi repl: inactive; GPR7 antag: inactive; 697 NFkB inh: inactive

How did Cc1ccc(NC(=O)CCSc2nnc(-c3ccco3)o2)cc1 do in these assays?
Jurkat NFkB inh: inactive; HSF1 inh: inactive; HSF-1 act: inactive; T cruzi repl: inactive; GPR7 antag: inactive; 697 NFkB inh: inactive

Results for CC(=O)NCc1ccc(C(=O)CCl)cc1 ?
Jurkat NFkB inh: inactive; HSF1 inh: inactive; HSF-1 act: inactive; T cruzi repl: 61; GPR7 antag: inactive; 697 NFkB inh: inactive

Results for c1ccc2[nH]c(-c3cscn3)nc2c1 ?
HSF1 inh: inactive; HSF-1 act: inactive; T cruzi repl: inactive; GPR7 antag: inactive

How did O=C(c1sc2cccc(Cl)c2c1Cl)N1CCN(CCc2ccccn2)CC1 do in these assays?
Jurkat NFkB inh: inactive; HSF1 inh: inactive; HSF-1 act: inactive; T cruzi repl: inactive; GPR7 antag: inactive; 697 NFkB inh: inactive

What do the screens show for `CCCOC1CCCN(C(=O)CCc2nnc(Cc3cccc(C)c3)o2)C1` (stereo not given)?
Jurkat NFkB inh: inactive; HSF1 inh: inactive; HSF-1 act: 63; T cruzi repl: inactive; GPR7 antag: inactive; 697 NFkB inh: inactive

How did CC(=O)c1ccc(NC(=O)CC(C)S(=O)(=O)c2ccc3c(c2)CCN3C(C)=O)cc1 (stereo not given) do in these assays?
Jurkat NFkB inh: inactive; HSF1 inh: inactive; HSF-1 act: inactive; T cruzi repl: inactive; GPR7 antag: inactive; 697 NFkB inh: inactive

How did Cn1cc(CN2CCCC(C(=O)c3ccc(-c4ccccc4)cc3)C2)cn1 (stereo not given) do in these assays?
Jurkat NFkB inh: inactive; HSF1 inh: inactive; HSF-1 act: inactive; T cruzi repl: inconclusive; GPR7 antag: inactive; 697 NFkB inh: inactive

Results for COc1ccccc1N1CCN(C(c2ccc(N(C)C)cc2)c2nnnn2CCc2ccccc2)CC1 (stereo not given) ?
Jurkat NFkB inh: inactive; HSF1 inh: -72; HSF-1 act: inactive; T cruzi repl: inactive; GPR7 antag: inactive; 697 NFkB inh: inactive

Results for COc1cc(C)c(C(=O)CC(=O)c2c(C)cc(OC)cc2C)c(C)c1 ?
Jurkat NFkB inh: inactive; HSF1 inh: inactive; HSF-1 act: inactive; T cruzi repl: 66; 697 NFkB inh: inactive

Results for COc1cc(CNc2ccc(O)cc2)cc(Br)c1OCc1ccccc1 ?
Jurkat NFkB inh: inactive; HSF1 inh: inactive; HSF-1 act: inactive; T cruzi repl: inactive; GPR7 antag: inactive; 697 NFkB inh: inactive

Results for C=CCN1C(=O)C(Cc2ccc(OC)cc2)S/C1=N/N=C/c1ccco1 (stereo not given) ?
Jurkat NFkB inh: inactive; HSF1 inh: -57; HSF-1 act: inactive; T cruzi repl: inactive; GPR7 antag: inactive; 697 NFkB inh: inactive

Results for CCOC(=O)c1c(-c2cccs2)csc1NC(=O)c1ccncc1 ?
Jurkat NFkB inh: inactive; HSF1 inh: inactive; HSF-1 act: inactive; T cruzi repl: 55; GPR7 antag: inactive; 697 NFkB inh: inactive

What do the screens show for `Cc1ccc2nc(CSc3nc(C)ccc3C#N)[nH]c2c1`?
Jurkat NFkB inh: inactive; HSF1 inh: -59; HSF-1 act: inactive; T cruzi repl: inactive; GPR7 antag: inactive; 697 NFkB inh: inactive

How did CCOc1ccccc1NC(=O)CCNC(=O)Cn1ccc2ccccc2c1=O do in these assays?
Jurkat NFkB inh: inactive; HSF1 inh: inactive; HSF-1 act: inactive; T cruzi repl: inactive; GPR7 antag: inactive; 697 NFkB inh: inactive

What do the screens show for `O=[N+]([O-])c1cc(Cl)cc(C2=NCCN2)c1`?
Jurkat NFkB inh: inactive; HSF1 inh: inactive; HSF-1 act: inactive; T cruzi repl: inactive; GPR7 antag: inactive; 697 NFkB inh: inactive

How did COc1ccc(C/C(C)=N/NC(=S)Nc2ccccc2F)cc1 do in these assays?
Jurkat NFkB inh: inactive; HSF1 inh: -64; HSF-1 act: inactive; T cruzi repl: inactive; GPR7 antag: inactive; 697 NFkB inh: inactive

Results for O=[N+]([O-])c1ccc(N2CCN(C(=S)Nc3ccc(F)cc3F)CC2)cc1 ?
Jurkat NFkB inh: inactive; HSF1 inh: inactive; HSF-1 act: inactive; T cruzi repl: inactive; GPR7 antag: inactive; 697 NFkB inh: inactive

How did Oc1ccc(CN2CCN(Cc3ccccc3)CC2)c2cccnc12 do in these assays?
Jurkat NFkB inh: inactive; HSF1 inh: inactive; HSF-1 act: inactive; T cruzi repl: 64.0; GPR7 antag: inactive; 697 NFkB inh: inactive

What do the screens show for `Cc1ccc(C(C)C)c(OCc2nn(CC(=O)c3ccc(Cl)cc3)c3[n+]2CCCCC3)c1`?
Jurkat NFkB inh: inactive; HSF1 inh: inactive; HSF-1 act: inactive; T cruzi repl: 86; GPR7 antag: 38; 697 NFkB inh: inactive

What do the screens show for `C=CCOc1ccccc1CN1CCC(Oc2cc(C(=O)NC3CC3)ccc2OC)CC1`?
Jurkat NFkB inh: inactive; HSF1 inh: inactive; HSF-1 act: inactive; T cruzi repl: inactive; GPR7 antag: inactive; 697 NFkB inh: inactive

How did CCOC(=O)c1c(NC(=O)Cc2ccccc2)sc2c1CCN(CC)C2 do in these assays?
Jurkat NFkB inh: inactive; HSF1 inh: inactive; HSF-1 act: inactive; T cruzi repl: inactive; GPR7 antag: inactive; 697 NFkB inh: inactive

What do the screens show for `Cc1nc(C(=O)O)sc1C1(C)CC(c2cccc([N+](=O)[O-])c2)=NO1` (stereo not given)?
Jurkat NFkB inh: inactive; HSF1 inh: inactive; HSF-1 act: inactive; T cruzi repl: inactive; 697 NFkB inh: inactive
